# Screening data (PubChem)
# In the library only some 1.7% were active in any assay of this set; here they are far more common.
# STEP inh = STEP phosphatase inhibitors, primary screen, biochemical, fluorescence intensity, uHTS; recombinant STEP, OMFP fluorogenic substrate; 360,000 tested, 0.25% active; inhibition, % at 20 µM; Tyrosine-protein phosphatase non-receptor type 5 (Homo sapiens), P54829;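 active = inhibition at 20 µM, scaled per plate between control wells, above about 37%, limit read from the data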;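 also: 0% = DMSO with enzyme and substrate and 100% = substrate only without enzyme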
#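 Material: STEP (striatal-enriched tyrosine phosphatase) enzyme, cell-free; Compound dosing: 20 µM single dose in 1% DMSO; Technique: fluorescence read at 480 nm ex / 540 nm em; Times: reaction 20 min, ambient temperature; Medium: 50 mM Bis-Tris pH 6.0 with 2.5 mM DTT and 0.005% Tween 20; Also added: OMFP at 25 µM.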
# Scp1 inh = Scp-1 phosphatase inhibitors, primary screen, biochemical, colorimetric, uHTS; Carboxy-terminal domain RNA polymerase II polypeptide A small phosphatase 1 (Homo …; Recombinant Scp1, phosphopeptide, malachite green phosphate absorbance; inhibition, % at 20 µM; 340,000 tested, 0.88% active; AID 493091, 2011;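 active = inhibition above about 50% at 20 µM, limit read from the data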;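 also: plate controls were DMSO wells with enzyme for no effect and wells lacking enzyme for full effect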
#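 Material: truncated SCP-1 phosphatase (76-261aa) / Buffer or medium: 50 mM Tris acetate pH 5.5, 0.005% Tween-20, 10 mM MgCl2 / Compound dosing: one concentration, 20 µM, with 1.0% DMSO / Incubation: 45 min room-temperature reaction, 5 min colour, 30 min stabiliser / Detection: colorimetric free-phosphate detection, absorbance 630 nm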
# SUMO1 PPI mod = modulators of SUMO1 protein-protein interactions, primary screen, biochemical, uHTS; SUMO1 binding to a labelled peptide, TR-FRET, 1 h; inhibition, % at 20 µM; 360,000 tested, 0.33% active; in the data active = inhibition above about 37%
# DNMT1 block = human DNMT1 methyltransferase inhibitors, primary screen, biochemical, molecular beacon, fluorescence, HinP1I cleavage, uHTS; DNA (cytosine-5)-methyltransferase 1 (Homo sapiens), P26358; inhibition (reported as % activation of signal), % at 10 µM; 360,000 tested, 0.83% active; in the data active = inhibition above about 50%
# LMPTP inh = LMPTP phosphatase inhibitors, primary screen, biochemical, fluorescence intensity, uHTS. recombinant LMPTP-A, OMFP fluorogenic substrate. inhibition, % at 20 µM. 360,000 tested, 0.22% active. AID 651560, 2012;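 active = compounds that cut the enzyme signal by at least half of the control window in the single-dose screen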;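 also: plate controls were DMSO wells with enzyme plus substrate for no effect and substrate without enzyme for full effect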
#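 Assay system: LMPTP-A, protein tyrosine phosphatase of low molecular weight / Medium: pH 6.0 Bis-Tris buffer with DTT and Triton X-100 / Schedule: 50 min enzyme reaction at room temperature, protected from light / Measured by: endpoint fluorescence intensity from OMFP dephosphorylation / Read-out basis: % inhibition relative to no-enzyme and uninhibited control wells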
# Scp1 confirm = Scp-1 phosphatase inhibitors, retest, confirmation, biochemical, colorimetric, single concentration | shares compounds with Scp1 inh | inhibition, % at 20 µM | 2,500 tested, 61% active | recombinant SCP-1 catalytic domain, phosphate release, malachite green absorbance;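 also: plate controls were DMSO with enzyme for no effect and buffer wells lacking enzyme for full effect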
# MG interference = colorimetric readout interference by compounds, confirmation, artefact control for Scp-1 inhibitor project, biochemical, single concentration. AID 540313, 2011. shares compounds with Scp1 inh. apparent inhibition (interference), % at 20 µM. 2,500 tested, under 10 active. Colorimetric interference counterscreen, malachite green absorbance 630 nm;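 also: compounds added after enzyme reaction finished so only phosphate colour detection is probed; plate controls were DMSO wells with completed Scp-1 reaction for no effect and substrate wells lacking enzyme for full effect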
# Scp1 DSF = Scp-1 binding by thermal shift, confirmation, orthogonal assay for Scp-1 inhibitor project, biophysical, differential scanning fluorimetry; shares compounds with Scp1 inh; Recombinant SCP1, Sypro Orange thermal shift Tm; thermal shift relative to vanadate control, % at 40 µM; 1,500 tested, 25% active;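 active = substances whose mean melting-temperature shift, as a percentage of the reference inhibitor's shift, reaches about 5.3%, limit read from the data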;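 also: 0% = Tm of DMSO wells and 100% = Tm with sodium orthovanadate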
# An asterisk follows results filed as active; · = no result given.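 The calls were made as follows, unless noted: active = inhibition of at least 30% at 20 µM; inactive = the rest.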
SMILES,STEP inh,Scp1 inh,SUMO1 PPI mod,DNMT1 block,LMPTP inh,Scp1 confirm,MG interference,Scp1 DSF
Cc1ccc(-c2c(C#N)c(N)n3c(nc4ccccc43)c2C#N)cc1,11.8,56.6*,-9.1,-12.4,18.8,14.0,-19.5,·
Cc1ccc(C(O)c2ncc(-c3cccc4ccccc34)[nH]2)cc1F (stereo not drawn),-2.9,·,-13.9,-0.1,2.2,·,·,·
O=C(CCC1CC(=O)Nc2ccccc21)NCc1ccccc1 (stereo not drawn),-1.2,-4.3,-0.9,-3.9,0.7,·,·,·
C/C(=N\NC(=O)c1cc(Br)ccc1O)c1cccs1,4.7,66.4*,3.2,4.7,-0.9,69.4*,-7.3,-1.6
CCOc1ccc(NC(=O)c2ccc(NC(=O)c3ccc(NC(N)=O)cc3)cc2)cc1,9.1,58.8*,30.1,55.9*,35.2,35.1*,-12.9,8.0*
CC1CCN(C(=O)c2cc(-c3ccccc3O)on2)CC1,-3.0,52.8*,-2.5,9.3,0.4,-17.2,-13.4,·
N#C/C(=C\c1ccc(OCc2ccc(Br)cc2)cc1)C(=O)Nc1cccc(C(=O)O)c1,41.1*,56.9*,57.5*,27.6,34.0,59.5*,-13.9,-2.1
Cc1ccc2c(c1)NC(=O)C(CC(=O)Nc1ccc(CN3CCC(C)CC3)cc1)O2 (stereo not drawn),-4.0,52.4*,-1.8,-2.1,0.5,-13.2,-7.3,·
CC[C@]12c3[nH]c4cc(CCC(=O)N(C)C)ccc4c3CCN1C(=O)[C@@H](CC(=O)NCc1cccc(C(F)(F)F)c1)C[C@@H]2C(=O)N1CCN(C(=O)C2CC2)CC1,1.8,1.0,4.6,2.6,-1.6,·,·,·
CCN(CC)S(=O)(=O)c1ccc(N2CCN(C)CC2)c(NC(=O)Nc2ccc(C)cc2)c1,0.5,-7.1,-0.4,-2.1,-0.2,·,·,·
Cc1cccc(C(=O)N2CCN(Cc3nc4sc5c(c4c(=O)[nH]3)CCCC5)CC2)c1,-1.4,-5.2,-1.6,-2.2,0.5,·,·,·
C[C@H](CO)N1C[C@H](C)[C@@H](CN(C)Cc2ccc(C(=O)O)cc2)Oc2c(NC(=O)c3ccncc3)cccc2C1=O,0.4,54.4*,4.3,3.1,-1.3,11.5,-10.7,·
Brc1cccc(-c2nc(-c3ccncc3)no2)c1,2.6,-13.9,2.4,-1.3,-0.3,·,·,·
O=c1[nH]c(/C=C\c2ccc(O)c(O)c2)nc(O)c1[N+](=O)[O-],5.2,23.0,3.3,13.8,-1.1,45.0*,-1.9,6.2*
Cc1ccc(NS(=O)(=O)c2cc(NC(=O)C(C)Oc3ccccc3)ccc2C)c(C)c1 (stereo not drawn),1.2,0.6,-1.6,-7.2,2.5,·,·,·
O=C(CSc1ccccn1)Nc1cccc(S(=O)(=O)N2CCCC2)c1,1.8,-2.4,2.0,-0.8,-0.5,·,·,·
Cc1ccc(OCC(=O)NNC(=O)Cn2nnc(-c3ccccc3)n2)cc1,31.5,52.6*,-3.4,0.9,35.8,41.2*,-4.3,-8.1
CCNc1nc(NCC)nc(NC(N)=S)n1,-0.8,-0.7,0.2,3.7,0.4,·,·,·
C[n+]1ccc(C(=O)Nc2ccccc2Cl)cc1,-2.6,98.3*,-9.5,3.4,-1.1,89.6*,-14.2,-13.5
CCOC(=O)/C=C1\CC(C(=O)OCC)Oc2c(OC)cccc21 (stereo not drawn),-1.3,103.5*,-4.6,6.6,-0.7,66.6*,-15.6,-14.2
